According to ChEMBL document CHEMBL4513216, “Probing the Open Global Health Chemical Diversity Library for Multistage-Active Starting Points for Next-Generation Antimalarials” (ACS Infect Dis, 2020):

Test: Toxicity liver stage against HepG2, at 10uM
Type: cell-based
Parameters: test concentration 10 uM, cell line HepG2-A16-CD81EGFP
Conditions: human, HepG2-A16-CD81EGFP cells; read-out: INHIBITION
How it was run: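 Uninfected HepG2-A16-CD81EGFP cells, 3 × 10^3 per well, 1536-well, plated on prespotted compound at 10 μM final, parasite-free screening media added to match infected plates; puromycin 10 μM positive, DMSO 0.5% negative; run in parallel with 48 h PbLuc assay at 37 °C, 5% CO2; viability by CellTiter-Glo luminescence, normalized to controls.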

Compound	cytotoxicity at 10 µM
Cc1cc(C)nc(N2CCCC(C(=O)Nc3n[nH]c(C(C)C)n3)C2)n1 (configuration not stated)	8.04%
c1ccc(-c2nc(CN3CCOC(Cn4cncn4)C3)cs2)cc1 (configuration not stated)	-4.33%
Cn1cccc1C(=O)NC(C)(C(N)=O)c1cccc(Cl)c1 (configuration not stated)	4.07%
O=C(C1=CCCC1)N1CCO[C@H]2[C@@H](Oc3ccccn3)CC[C@@H]21	0.179%
CCN(CC)C(=O)[C@@H]1C[C@@H](N)CN1c1nc(N2CCCC2)nc(C)c1C	-6.9%
O=C(COCC(F)(F)F)N1CCCC(n2cccn2)C1 (configuration not stated)	-6.28%
CCN(CC)S(=O)(=O)c1cc(Br)ccc1OC	0.58%
NC(=O)C1CCN(Cn2nc(-c3ccc(F)cc3)oc2=O)C1 (configuration not stated)	14.6%
O=C1[C@H]2CN(S(=O)(=O)c3cccs3)C[C@H]2CN1CC1CC1	2%
O=C(NC1CC1)C1CCc2nnc(-c3cccnc3)n21 (configuration not stated)	8.96%
CCOCCN1CCN(CC(=O)NC2(C#N)CCCC2)CC1CC (configuration not stated)	7.73%
Cc1n[nH]c(C)c1C1COCCN1c1ncnc2sccc12 (configuration not stated)	23.1%
COc1ccccc1CNC(=O)N1CCCC(CO)C1 (configuration not stated)	0.91%
CCn1cc(CN(C)S(=O)(=O)c2cnn(C)c2)cn1	8.16%
CCn1cnnc1CCNC(=O)C1COc2ccc(OC)cc2C1 (configuration not stated)	-1.31%
O=C(COCC(=O)N(c1ccccc1)c1ccccc1)N1CCCC1	10.9%
O=C(CC1CCN(CCc2ccccc2)CC1)N1CCCOCC1	-2.38%
CN(Cc1cc2n(n1)CCCNC2)Cc1n[nH]c2c1CCC2	3.04%
CNC(=O)CN1CCC(OCc2ccc(Cl)c(Cl)c2)CC1	-14.4%
O=C(CC1CC1)NCc1cn2c(n1)CN(Cc1cccnc1)CC2	-78%
CN(C)[C@H]1CCCCN(Cc2ccccc2Cn2cccn2)C1	-130%
CC(=O)NCCNC(=O)c1ccc(C)c(-n2cccc2)c1	-2.04%
CCN(CC)C(=O)NC(C)c1ccc(Oc2cccnc2)c(F)c1 (configuration not stated)	17.4%

Compound	cytotoxicity at 10 µM
Cc1ccc(C(=O)N2CCC[C@@H]2Cn2nnc3c(O)nc(C)nc32)cc1	-10.3%
CCN(C)c1ncnc2c1CCN(C(=O)N(C)C)CC2	-0.0197%
Cc1nc(C)n(CC2CCCN2Cc2ccc(F)cc2C#N)n1 (configuration not stated)	-2.59%
O=S(=O)(NCC1(O)CCOc2ccccc21)c1ccccc1F (configuration not stated)	7.22%
CC(=O)Nc1ccc(S(=O)(=O)NC(=O)CCC2CCCO2)cc1 (configuration not stated)	-5.11%
CC1CCCCN1C(=O)c1ccc(Br)s1 (configuration not stated)	-8.21%
CN(C)CCn1ccnc1C1CCN(c2cc(N)nc(N)n2)CC1	0.829%
CN(Cc1ccsc1)C(=O)c1ccc2c(c1)NC(=O)CO2	-12.8%
c1cncc(CN2CCn3cc(Cn4cccn4)nc3C2)c1	4.93%
CN(CCCNC(=O)NCc1ccncc1)CC(F)(F)F	1.85%
CC(C)[C@H](NC(=O)NC1CCS(=O)(=O)C1)C(=O)NCc1cccnc1 (some centres not stated)	5.47%
CCCNC(=O)COc1ccc(C)cn1	-14.5%
CC(Cc1cccs1)NC(=O)CCn1cccn1 (configuration not stated)	-14.7%
CC(C)=CCCC1(C)CCC(=O)N(CCc2csc(N)n2)C1 (configuration not stated)	-4.27%
O=C(c1cc(=O)c(OCc2ccccc2F)co1)N1CCCC1	-0.321%
O=C1CCC2(CCCN(C(=O)c3ccc[nH]3)C2)CN1CCc1c[nH]cn1 (configuration not stated)	0.0773%
COc1cc(C(=O)NCC2CC2)nc2c(C)cc(F)cc12	7.52%
CCCn1cc(C(=O)n2nc(C)cc2C)c(S(=O)(=O)N2CCSCC2)n1	-10.1%
COC(CNC(=O)c1cn(C)nn1)c1ccc(C)s1 (configuration not stated)	-8.11%
CN(C)C(=O)CC1CC2(CCN(Cc3ccoc3)CC2)c2ccccc21 (configuration not stated)	-10.1%
CNC(=O)N1CCC2(CC1)CN(C)Cc1cc(F)ccc12	4.16%
CCCS(=O)(=O)CC(=O)Nc1cc(CC(C)(C)C)n[nH]1	2.43%
c1cnc(CC2COCCN(C3CCCCC3)C2)cn1 (configuration not stated)	0.514%

Compound	cytotoxicity at 10 µM
O=C(NC1CCCCC1)NC1CCCc2c1cnn2CCO (configuration not stated)	8.39%
CN1CCOC(CNCc2c(Cl)nc3ccccn23)C1 (configuration not stated)	-0.0638%
COc1ccc(CNc2c(N3CCN(C(C)=O)CC3)c(=O)c2=O)cc1	-2.36%
Cc1ccc(C(=O)Oc2cc(=O)n3cccc(C)c3n2)cc1	5.62%
CC(=O)N(CCc1nc(-c2cc(C(N)=O)oc2C)cs1)C(C)C	0.988%
COC(=O)[C@H]1C[C@@H](O)CCN1S(=O)(=O)c1cc(C)c(Cl)cc1C	-0.566%
CN(C)[C@@H]1CCN(CC2CC2)[C@H]1Cc1cnn(C)c1	-76.9%
Cc1ccc(C)c(OCCN2CCC(N3CCNC3=O)CC2)c1	1.85%
Cc1nccn1C1CCCN(C(=O)c2ccc3c(c2)nc(C)n3C)C1 (configuration not stated)	-9.75%
CCOC(=O)Cn1nnnc1-c1ccccc1	0.363%
CC(C)NC(=O)CN1CCCNCC1	-0.616%
Cc1nc(C)n(CC2CCCN(c3ccnc(-c4ccccc4)n3)C2)n1 (configuration not stated)	39.4%
Cn1c(SCC(N)=O)nnc1-c1csc2c1CCCC2	36.2%
CN(C)C(C(=O)NC1(CO)CCCC1)c1ccc(F)cc1 (configuration not stated)	-48.2%
CCN1CC(CN(C)c2cc(C)nc(N)n2)Oc2ccccc21 (configuration not stated)	38.8%
CC(C)c1noc(CCCC(=O)NC(C)c2nnc3n2CCC3)n1 (configuration not stated)	9.96%
CSc1ccc(CNCCS(=O)(=O)N2CCOCC2)cc1	4.83%
O=C(O)Cn1nc(C2CC2)c2c(-c3ccco3)ccnc21	-3.96%
CN(C)S(=O)(=O)N1CC[C@H]2OCC[C@@]2(COc2cccnc2)C1	11.2%
O=S(=O)(Cc1ccccc1Cl)N1CCC2(CC1)OCCS2	0.649%
CSCCC(=O)N1CC[C@@H](N2CCN(c3ccccc3F)CC2)[C@H](O)C1	-91.4%
CN(C(=O)Nc1cccc(C#N)c1)C1CCN(c2ccccn2)CC1	1.66%
Cc1cccc(Cc2cc(C)nc(C3CCCNC3)c2)c1 (configuration not stated)	1.58%

Compound	cytotoxicity at 10 µM
Cc1cnc2c(S(=O)(=O)NCC3CC3)cccc2c1	-2.87%
Cc1ccoc1C(=O)N1CCC(n2cc(-c3ccsc3)nn2)CC1	5.02%
CC(C)CN1CC(C(=O)NCc2cccnc2-n2cccn2)CC1=O (configuration not stated)	-1.04%
CC1c2cccn2CCN1S(=O)(=O)N1CCCCCC1 (configuration not stated)	-2.3%
CC(C)[C@H]1CN(c2cnccn2)C[C@@H]1NC(=O)C1(C#N)CCOCC1	-6.35%
CC(C)c1cc(C(=O)NCCn2nnc3ccccc32)no1	-1.95%
CNc1cncc(C2CCCN2C(=O)c2ccc3oc(C)cc3c2)n1 (configuration not stated)	4.52%
CNC(=O)c1coc(-c2csc(C)n2)c1	6.96%
CCN1CCN2CCCN(S(=O)(=O)c3ccc(C)cc3C)C2C1=O (configuration not stated)	0.515%
CCCN(CC)C(=O)c1cc(Cn2c(C)nc3ccccc32)[nH]n1	36.7%
CCOc1nnc(CN(Cc2ccccc2)CC(O)c2ccco2)s1 (configuration not stated)	-1.57%
Cc1nc(NC(=O)N[C@H](CO)c2ccccc2)sc1C	-7.32%
Cc1cc(C)c(CNC(=O)NCC2CCCN2C)c(=O)[nH]1 (configuration not stated)	-2.14%
Cc1ccc(F)c(NC(=O)CCC(=O)N(C)Cc2cc(C3CC3)[nH]n2)c1	7.28%
CCc1nccn1C1CCCN(C(=O)c2ccc3c(c2)OCO3)C1 (configuration not stated)	-12.6%
OC1(CN2CCCCC2)CCN(c2ccc(C(F)(F)F)cn2)C1 (configuration not stated)	-11%
CC(C)C1CN(S(=O)(=O)Cc2cccc(C#N)c2)CCS1 (configuration not stated)	2.66%
CC(C)CNC(=O)CNC(=O)NC(c1nccs1)C1CC1 (configuration not stated)	-6.66%
N#CC1COCCN1C(=O)c1ccc2[nH]ccc2c1 (configuration not stated)	14.4%
CCN(CC1CCOCC1)C(=O)C1CC(=O)N(Cc2cccnc2)C1 (configuration not stated)	0.719%
Cn1cc(NC(=O)C2CC(c3ccccc3)C2)ccc1=O (configuration not stated)	-4.42%
CCOc1ccccc1CNC(=O)N(CC)C(C)c1cccnc1 (configuration not stated)	-3.64%
CCOC(=O)Cn1c(=O)c(OCC)nc2cnccc21	4.25%

Compound	cytotoxicity at 10 µM
COc1ccc(F)cc1Cn1nc(C(N)=O)ccc1=O	-2.52%
CCO[C@@H]1C[C@H]2CN(Cc3ccc(C)o3)CCN2C1	-149%
COc1ccc(C(CN2CCN(C)CC2)Nc2ncccn2)cc1 (configuration not stated)	5.54%
CCOCCC(=O)N1CCCCC1CCn1cccn1 (configuration not stated)	-0.168%
Cc1ccc(=O)n(CC2(O)CCN(Cc3cc(C)c(O)c(C)c3)CC2)n1	1.7%
Cn1c(Cn2cccn2)nnc1C1CCCN(c2ccncc2)C1 (configuration not stated)	-14.2%
CCn1c(=O)c2cc(S(N)(=O)=O)ccc2n(CC)c1=O	-13.4%
COC(C)c1cccc(NCc2cccc(O)c2)c1 (configuration not stated)	-0.334%
CCc1nccn1C1CCCN(C(=O)c2c(C)nsc2NC)C1 (configuration not stated)	-5.86%
CC(C)(O)CNC(=O)NCc1nccn1CCc1ccccc1	3.04%
Cc1ccc(SC2CCCC2)c(C(=O)NCCc2n[nH]c(=O)[nH]2)c1	-45.3%
O=C(c1ccc(N2CCCC2)nn1)N1CCCC(n2ccnc2)C1 (configuration not stated)	-16.2%
CCCn1cnnc1CNC(=O)CC1C(=O)NCCN1CC(C)(C)C (configuration not stated)	-0.798%
Cc1ccc(C)c(CN2CCOC(c3noc(C)n3)C2)c1 (configuration not stated)	5.12%
CN(Cc1ccco1)[C@@H]1CN(Cc2cccnc2)[C@@H]2CCCO[C@H]12	-79.8%
CCC(CC)CN1CCC(n2cc(C3CCCC3)nn2)CC1	3.92%
O=C(c1cc(=O)[nH]c(=O)[nH]1)N1CCCCC1c1nc2cc(F)ccc2[nH]1 (configuration not stated)	-9.64%
COCCn1cnnc1C(C)NC(=O)c1[nH]c2c(C)cc(C)cc2c1C (configuration not stated)	-9.11%
CC(=O)N1CCC(NC[C@H]2Cn3c(-c4ccccc4)cnc3CO2)CC1	-5.04%
CCC(O)CN1CCN(C(=O)c2ccnc(N(C)C)c2)CC1 (configuration not stated)	-7.87%
